Compound activity as filed in PubChem.
Sampled rows, rich in hits. Any-hit rate of the full collection: about 2.1%.
STK33 inh – human STK33 kinase inhibition; purified STK33, MBP phosphorylation, ADP-Glo luminescence; inhibition, % at 10 µM; AID 2661; Q9BYT3; 320,000 tested, 0.073% active;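 active means inhibition at or above 25%, using the most active replicate where run in duplicate; inactive means inhibition below 25%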
GSK3beta inhib – blocks human GSK3beta kinase activity; P49841; GST-GSK3beta kinase, ADP-Glo luminescence, 60 min; hits give low values; activity score (negative = inhibition), % at 10 µM; 300,000 tested, 0.038% active; AID 2097;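 active means more than half of replicate wells score below -50%, meaning over 50% inhibition versus plate controls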
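Test system – GST-tagged human GSK3beta kinase, cell-free · Incubation – 60 min enzyme reaction, room temperature · Signal – ADP-Glo luminescence · Also added – peptide substrate and ATP at 25 µM · Controls – DMSO neutral wells and GW8510 at 20 µM as positive · Buffer or medium – Tris/MgCl2 kinase buffer · Measure – Luminescence-derived activity versus plate DMSO and GW8510 wells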
MEKK2 WT-MEK5 – raises or lowers MEK5 binding to wildtype human MEKK2 PB1 domain; Q9Y2U5; bead flow cytometry, Alexa488-MEK5 binding to MEKK2 WT; actives lie on both sides; binding response (% of control), % at 10 µM; 290,000 tested, 1.1% active; AID 1531; in the data active means binding response below about 67% or above about 130%
GSK3A inh – blocks human GSK-3 alpha kinase; inhibition, % at 10 µM; AID 2650; 320,000 tested, 0.1% active; ADP-Glo luminescence, 60 min;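 active means more than half of replicates show inhibition above 20%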;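 further: GST-tagged GSK-3 alpha with peptide substrate and 25 µM ATP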
MEKK3 PB1 HTS – raises or lowers MEK5 binding to the human MEKK3 PB1 domain | bead-based flow cytometry, Alexa488-MEK5 binding to MEKK3; actives lie on both sides; 0 = blocked by unlabeled MEK5, 100 = vehicle | Q99759 | 290,000 tested, 1.4% active | binding response (% of control), % at 10 µM;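 active means binding response more than 3 SD above or below the average of its plate-row segment, actives on both sides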;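 further: Alexa488 bead fluorescence after subtracting the streptavidin-only scavenger bead signal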
Target sequence (Q99759 whole entry, looked up, the tested form may be a part): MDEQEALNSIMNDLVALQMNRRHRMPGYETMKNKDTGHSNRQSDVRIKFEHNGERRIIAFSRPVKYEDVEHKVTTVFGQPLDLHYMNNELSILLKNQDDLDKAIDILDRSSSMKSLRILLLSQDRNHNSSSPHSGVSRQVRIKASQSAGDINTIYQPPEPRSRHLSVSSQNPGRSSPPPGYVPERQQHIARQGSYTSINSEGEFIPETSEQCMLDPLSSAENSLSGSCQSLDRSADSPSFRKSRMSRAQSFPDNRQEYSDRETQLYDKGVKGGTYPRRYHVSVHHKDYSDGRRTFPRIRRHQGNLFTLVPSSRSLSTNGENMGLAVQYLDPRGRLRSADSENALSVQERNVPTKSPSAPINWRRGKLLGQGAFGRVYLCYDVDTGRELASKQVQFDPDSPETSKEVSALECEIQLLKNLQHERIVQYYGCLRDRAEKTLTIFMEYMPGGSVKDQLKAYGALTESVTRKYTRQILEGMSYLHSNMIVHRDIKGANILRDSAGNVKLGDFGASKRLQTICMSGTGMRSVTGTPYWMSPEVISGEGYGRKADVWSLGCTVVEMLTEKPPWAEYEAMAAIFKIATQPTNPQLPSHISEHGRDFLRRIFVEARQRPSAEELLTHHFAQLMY
MEKK2mut PB1 HTS – signal of MEK5 binding to mutant human MEKK2 PB1 domain; bead flow cytometry, Alexa488-MEK5 binding to MEKK2 mutant; percent response, % at 10 µM; 290,000 tested, 0.35% active; in the data active means percent response above about 24%, passing the limit was not always enough
MEKK2wt confirm – raises or lowers MEK5 binding to wildtype human MEKK2, retest; shares compounds with MEKK3 PB1 HTS; bead flow cytometry, Alexa488-MEK5 binding to MEKK2 WT; actives lie on both sides; binding response (% of control), % at 10 µM; 5,900 tested, 2.4% active; in the data active means binding response below about 16% or above about 210%; inactive means in between
MEKK2mut confirm – signal of MEK5 binding to mutant human MEKK2, retest. bead flow cytometry, Alexa488-MEK5 binding to MEKK2 mutant. shares compounds with MEKK3 PB1 HTS. 5,900 tested, 2% active. percent response, % at 10 µM; in the data active means percent response mostly above about 71%, no sharp cut-off; inactive means mostly below about 38%;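 further: higher means compound restores mutant binding toward wildtype level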
MEKK3-MEK5 inh – MEKK3-MEK5 PB1 inhibition, single concentration confirmation. shares compounds with MEKK3 PB1 HTS. binding response (% of control), % at 10 µM. bead flow cytometry, Alexa488-MEK5 binding to MEKK3; hits give low values. 5,900 tested, 1.8% active;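 active means binding response below 72% of control, or above a set upper limit, though filed actives all read lower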
Each line names hits and unclear results; the compound was inactive in the other large screens (follow-up assays come after a bar, where shown); [ ] = another dose, or the depositor's remark.

COC(=O)C1CCC(C)(C(=O)Nc2ccccc2)C1(C)C (stereo not given)	MEKK2 WT-MEK5 3.0[inhibitor], MEKK3 PB1 HTS 3.0[inhibitor] | MEKK2wt confirm inactive | MEKK2mut confirm inactive | MEKK3-MEK5 inh inactive
CCCCCc1cc(=O)oc2c(C(CCN3CCCC3)c3cc(OC)c(OC)c(OC)c3)c(OC)cc(OC)c12 (stereo not given)	MEKK2 WT-MEK5 157, MEKK2mut PB1 HTS 24 (no result: GSK3A inh) | MEKK2wt confirm inactive | MEKK2mut confirm inactive | MEKK3-MEK5 inh inactive
Cc1nn(C)c(=O)n1N(C)c1ncc(C(F)(F)F)cc1Cl	MEKK3 PB1 HTS 139.0 | MEKK2wt confirm inactive | MEKK2mut confirm inactive | MEKK3-MEK5 inh inactive
Cc1ccc(C)c(NC(=O)CN(C)S(=O)(=O)c2cccc3cccnc23)c1	none
CCOC(=O)c1[nH]c(C)c(C(=O)NCc2ccco2)c1C	none (no result: GSK3A inh)
COC(=O)C(Cc1ccc(O)cc1)NC(=O)C(C)Oc1ccccc1 (stereo not given)	MEKK2 WT-MEK5 -5.0[inhibitor], MEKK3 PB1 HTS 0.0[inhibitor] | MEKK2wt confirm inactive | MEKK2mut confirm inactive | MEKK3-MEK5 inh inactive
O=C(/C=C/c1ccc2c(c1)OCO2)c1cccnc1	none
COC(=O)C1=C(N)Oc2cc(C)[nH]c(=O)c2C1c1ccccc1OC (stereo not given)	none
CC(C)[C@H](NC(N)=O)C(=O)Nc1ccc(Oc2ccccc2)cc1	MEKK3 PB1 HTS 42[inhibitor] | MEKK2wt confirm inactive | MEKK2mut confirm inactive | MEKK3-MEK5 inh inactive
O=C(O)Cn1c(-c2cscn2)nc2ccccc21	MEKK3 PB1 HTS 123.0 | MEKK2wt confirm inactive | MEKK2mut confirm inactive | MEKK3-MEK5 inh inactive
Cc1c(C(=O)NC2CCCc3ccccc32)oc2ccc(S(=O)(=O)N3CCOCC3)cc12 (stereo not given)	MEKK3 PB1 HTS 82[inhibitor] | MEKK2wt confirm inactive | MEKK2mut confirm inactive | MEKK3-MEK5 inh inactive
Cc1ccccc1C1=N/C(=C/c2cccs2)C(=O)O1	none
Cc1ccc(NC(=O)N2CCN(C/C=C/c3ccccc3)CC2)cc1	none
O=C(C(=O)N1CCN(c2cccc(Cl)c2)CC1)c1cn(CC(=O)N2CCOCC2)c2ccccc12	none
O=C(c1ccc(F)cc1)N1CCN2C(=O)c3ccccc3C12c1ccccc1 (stereo not given)	MEKK3 PB1 HTS 60[inhibitor] | MEKK2wt confirm inactive | MEKK2mut confirm inactive | MEKK3-MEK5 inh inactive
Cc1ccc(NC(=O)CSc2nc3nc(C)cc(C)c3c(=O)[nH]2)cc1	MEKK2 WT-MEK5 -1.0[inhibitor], MEKK3 PB1 HTS 0.0[inhibitor] | MEKK2wt confirm inactive | MEKK2mut confirm inactive | MEKK3-MEK5 inh inactive
Cc1ccc(/C=C2/NC(=O)N(c3ccccc3)C2=O)o1	none
Cc1ccc(C)c(C2=CSC3=NS(=O)(=O)CCN23)c1	MEKK2 WT-MEK5 3.0[inhibitor], MEKK3 PB1 HTS 2.0[inhibitor] | MEKK2wt confirm inactive | MEKK2mut confirm inactive | MEKK3-MEK5 inh inactive
CCn1c(SCC(=O)OC)nnc1-c1c[nH]c2ccccc12	MEKK3 PB1 HTS 129 | MEKK2wt confirm inactive | MEKK2mut confirm inactive | MEKK3-MEK5 inh inactive
CCOc1ccc2nc3cc(NCc4ccc(OC)cc4)ccc3c(N)c2c1	MEKK2 WT-MEK5 163.0, MEKK3 PB1 HTS 82.0[inhibitor], MEKK2mut PB1 HTS 139.0 | MEKK2wt confirm 220.0 | MEKK2mut confirm 170.0 | MEKK3-MEK5 inh inactive
CCOC(=O)c1ccc(NC(=O)CN2C(=O)CN(C(C)=O)C2=S)cc1	none
CCN1CCN(CC(=O)c2ccc(OC)cc2)CC1	none
CCS(=O)(=O)N1N=C(c2ccc(NS(C)(=O)=O)cc2)CC1c1ccccc1 (stereo not given)	MEKK3 PB1 HTS 32.0[inhibitor] (no result: MEKK2 WT-MEK5, MEKK2mut PB1 HTS) | MEKK2wt confirm inactive | MEKK2mut confirm inactive | MEKK3-MEK5 inh inactive
CCOC(=O)c1c(C)[nH]c(C)c1C(=O)CSc1nc2ccccc2n1CC	MEKK3 PB1 HTS 135 | MEKK2wt confirm inactive | MEKK2mut confirm inactive | MEKK3-MEK5 inh inactive
Cc1cnc(NC(=O)CSc2nc3ccccc3s2)s1	none
CCOc1ccc(Nc2nc(NCC3CCCO3)c3ccccc3n2)cc1 (stereo not given)	MEKK2 WT-MEK5 166 | MEKK2wt confirm inactive | MEKK2mut confirm inactive | MEKK3-MEK5 inh inactive
Cc1ccc(S(=O)(=O)NC(Cc2ccccc2)C(=O)O)cc1 (stereo not given)	MEKK2 WT-MEK5 -3.0[inhibitor], MEKK3 PB1 HTS 1.0[inhibitor] | MEKK2wt confirm inactive | MEKK2mut confirm inactive | MEKK3-MEK5 inh inactive
CCN(CC)c1ccc(C=Nc2ccc(C#N)cc2)c(O)c1	MEKK2 WT-MEK5 67[inhibitor] | MEKK2wt confirm inactive | MEKK2mut confirm inactive | MEKK3-MEK5 inh inactive
Cn1c(=O)c(/C=C/c2ccc(F)cc2)nc2ccccc21	MEKK2 WT-MEK5 55[inhibitor] (no result: STK33 inh, GSK3A inh) | MEKK2wt confirm inactive | MEKK2mut confirm inactive | MEKK3-MEK5 inh inactive
Cc1ccccc1-n1c(SCc2c(C)noc2C)nnc1-c1cccnc1	MEKK2 WT-MEK5 28[inhibitor], MEKK2mut PB1 HTS 30 | MEKK2wt confirm inactive | MEKK2mut confirm inactive | MEKK3-MEK5 inh inactive
COc1ccc(/C=N/NC(=O)CCn2nc(C)cc2C)cc1	MEKK3 PB1 HTS 133.0 | MEKK2wt confirm inactive | MEKK2mut confirm inactive | MEKK3-MEK5 inh inactive
Cc1sc2ncn(CC(=O)OC(C)C(=O)NC(C)(C)C)c(=O)c2c1C (stereo not given)	none
Clc1ncccc1OCc1ccccc1	none (no result: MEKK2 WT-MEK5, MEKK3 PB1 HTS, MEKK2mut PB1 HTS)
CCN1CCN(c2ccc(S(=O)(=O)N3CCCCC3)cc2NC(=O)/C=C/c2cc(OC)ccc2OC)CC1	MEKK2 WT-MEK5 174, MEKK2mut PB1 HTS 25 | MEKK2wt confirm inactive | MEKK2mut confirm inactive | MEKK3-MEK5 inh inactive
CN(CC(=O)NNC(=O)CNC(=O)c1cccs1)S(=O)(=O)c1ccc(Cl)cc1	none (no result: MEKK2 WT-MEK5, MEKK3 PB1 HTS, MEKK2mut PB1 HTS)
Cc1cc(C)cc(NC(=O)CN2C(=O)C3CC=CCC3C2=O)c1 (stereo not given)	none (no result: GSK3beta inhib, MEKK2 WT-MEK5, MEKK3 PB1 HTS, MEKK2mut PB1 HTS)
CCOC(=O)c1ccc(NC(=S)NN2CCN(C)CC2)cc1	MEKK3 PB1 HTS 41.0[inhibitor] | MEKK2wt confirm inactive | MEKK2mut confirm inactive | MEKK3-MEK5 inh inactive
Cc1cc(C)cc(NC(=S)NCc2ccncc2)c1	none
COc1ccc(-n2nc(C(=O)NCC(=O)N3CCC(C(N)=O)CC3)c3ccccc3c2=O)cc1	none (no result: GSK3beta inhib)
CCOC(=O)c1c(/N=C/c2cc(OC)cc([N+](=O)[O-])c2O)sc(C)c1C	MEKK3 PB1 HTS 135.0 | MEKK2wt confirm inactive | MEKK2mut confirm inactive | MEKK3-MEK5 inh inactive
